The source of these data is ChEMBL document CHEMBL5252639, “Exploration of cytotoxic potential and tubulin polymerization inhibition activity of cis-stilbene-1,2,3-triazole congeners” (RSC Med Chem, 2023).

For one data set, the system named is BT-474. Kind of data set: Cytotoxicity against human BT-474 cells assessed as inhibition of cell growth measured for 24 hrs by MTT assay. Format: functional, cell-based. Particulars: BT-474, 24 h. The gist of the method:
(§1)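 Cells were kept at 37 °C with 5% CO2 in suitable medium with 10% FBS and 1% antibiotic-antimycotic, and passaged at 80-90% confluency using 0.25% trypsin/1 mM EDTA. They were seeded at 1×10^3–4×10^3 cells/well and attached overnight. Compounds came from 10 mM DMSO stocks diluted in medium and were applied for 24 h. MTT (0.5 mg/mL) was added for 4 h at 37 °C, formazan was dissolved in DMSO, and absorbance was read at 570 nm.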
In general terms: Tetrazolium assays rely on reduction of a dye to a coloured formazan, in cell work by metabolically active cells.

Data set [1] relates to HCT-116. Put plainly: Cytotoxicity against human HCT-116 cells assessed as inhibition of cell growth measured for 24 hrs by MTT assay. Format: functional, cell-based. Particulars: HCT-116, 24 h. In outline: as §1
Data set [2] can be described thus: Cytotoxicity against human HaCaT cells assessed as inhibition of cell growth measured for 24 hrs by MTT assay. Format: toxicity, cell-based. In outline: as §1
Data set [3] concerns HCT-116. Kind of data set: Induction of morphological change in human HCT-116 cells assessed as change in cell shape incubated for 24 hrs by phase contrast microscopic analysis. Format: functional, cell-based. Particulars: dose 1.62-6.5 µM. In outline: (§2)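 HCT-116 plated at 1 × 10^6 cells/mL in RPMI + 10% FBS and allowed to adhere 24 h at 37 °C, 5% CO2. […] After 24 h, morphology imaged by phase-contrast microscopy at 20X.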

The test system of data set [4] is HCT-116. Kind of data set: Induction of morphological change in human HCT-116 cells assessed as cell rounding incubated for 24 hrs by phase contrast microscopic analysis. Format: functional, cell-based. The settings on record: dose 1.62-6.5 µM. The gist of the method: as §2
The test system of data set [5] is HCT-116. Put plainly: Induction of apoptosis in human HCT-116 cells assessed as cell fragmentation measured for 24 hrs by DAPI staining based microscopic analysis. Format: functional. Particulars: dose 1.62-6.5 µM. In outline:
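Cells were seeded at 1×10^6 cells/well in 24-well plates and cultured 24 h. […] After PBS washing they were fixed in 4% paraformaldehyde for 30 min, permeabilized with 0.1% Triton X for 15 min, and stained with 1 µM DAPI for 15 min. Imaging used fluorescence microscopy (ex 350/em 460 nm) at 20X.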

Data set [6] concerns HCT-116. Kind of data set: Induction of apoptosis in human HCT-116 cells assessed as viable cells at 1.62 uM measured after 24 hrs by Annexin V-FITC/propidium iodide staining based flow cytometry (reference value: 99.71%). Format: functional. The settings on record: read-out: Activity. (In flow cytometry, cells or beads pass a laser one at a time.)
The test system of data set [7] is HCT-116. Kind of data set: Induction of apoptosis in human HCT-116 cells assessed as late apoptotic cells at 6.50 uM measured after 24 hrs by Annexin V-FITC/propidium iodide staining based flow cytometry (reference value: 0.00%). Format: functional. Particulars: dose 6.5 µM.
Data set [8] has as its system HCT-116. Kind of data set: Induction of cell cycle arrest in human HCT-116 cells assessed as accumulation of cells at G2/M phase at 3.25 uM measured after […] by PI staining based flow cytometry analysis relative to control (reference value: 15.61%). Format: functional.
Data set [9] relates to HCT-116. Kind of data set: Induction of cell cycle arrest in human HCT-116 cells assessed as accumulation of cells at G0/G1 phase at 6.50 uM measured after 48 hrs by PI staining based flow cytometry analysis relative to control (reference value: 70.34%). The settings on record: dose 6.5 µM. Format: functional.
The target of the next data set is Tubulin (Homo sapiens) (UniProt P68371+Q9H4B7+P0DPH7+P68366+Q13509+Q71U36+P04350+Q3ZCM7+P07437+P68363+Q9BQE3+Q6PEY2+Q13885+Q9BVA1+Q9BUF5). Kind of data set: Inhibition of tubulin polymerization in human HCT-116 cells at 3.25 uM measured after 1 hr relative to control. Format: cell-based.
Data set [10] has as its system HCT-116. Put plainly: Induction of cell cycle arrest in human HCT-116 cells assessed as accumulation of cells at S phase at 1.62 uM measured after 24 hrs by PI staining based flow cytometry analysis relative to control (reference value: 5.55%).

For `COc1ccc(/C=C(/C(=O)OCc2cn(Cc3cc(F)ccc3F)nn2)c2ccc(OC)c(OC)c2)cc1OC`, the IC50 in the data set on BT-474 is 12.9 µM; with HCT-116 [1] it was 3.25 µM. Moreover, the IC50 at 24 h in data set [2] was determined as 72.2 µM. The Activity entry in the data set with HCT-116 [3] is “Dose-Dependent Effect”; in the data set on HCT-116 [4], “Dose-Dependent Effect”; in the data set with HCT-116 [5], “Dose-Dependent Effect”; in the data set on HCT-116 [7], 49.32%; with HCT-116 [8], 38.72%; in the data set on HCT-116 [9], 38.48%. In the data set with HCT-116 [10], the Activity is on record as 7.32%. The viability at 1.62 µM in the data set with HCT-116 [6] was determined as 81.7%. The compound also had an inhibition against Tubulin (Homo sapiens) of 36.5%.

Usually IC50 stands for the concentration at which inhibition is half-maximal. As usually defined, the inhibition is the relative decrease from the control value, in per cent.
